Calls of active or inactive are those of the source. The rule behind the calls is not given here.
Legend:
[1] = target: Protein arginine N-methyltransferase 1 (Homo sapiens, UniProt Q99873); assay: Covalent binding affinity to human PRMT1 assessed as covalent adduct. formation at 300 uM pre-incubated for 1 hr by mass spectrometry
Method in brief: (§1)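 PRMT protein at 15 μM was incubated 1 h at room temperature with a 20-fold molar excess of inhibitor (300 μM). The reaction was quenched with 0.1% aqueous TFA, separated by HPLC (5–95% acetonitrile in water) and analysed by ESI time-of-flight LC/MS for protein–ligand adduct mass.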

[2] = target: Histone-lysine N-methyltransferase SUV39H1 (Homo sapiens) (UniProt O43463); assay: Inhibition of SUV39H1 (unknown origin) assessed as reduction in incorporation of [3H]-labeled methyl group into biotinylated substrate using [3H-SAM] at 50 uM incubated for 1 hr by scintillation proximity assay relative to control
Sequence of Histone-lysine N-methyltransferase SUV39H1 (Homo sapiens) (O43463 whole entry): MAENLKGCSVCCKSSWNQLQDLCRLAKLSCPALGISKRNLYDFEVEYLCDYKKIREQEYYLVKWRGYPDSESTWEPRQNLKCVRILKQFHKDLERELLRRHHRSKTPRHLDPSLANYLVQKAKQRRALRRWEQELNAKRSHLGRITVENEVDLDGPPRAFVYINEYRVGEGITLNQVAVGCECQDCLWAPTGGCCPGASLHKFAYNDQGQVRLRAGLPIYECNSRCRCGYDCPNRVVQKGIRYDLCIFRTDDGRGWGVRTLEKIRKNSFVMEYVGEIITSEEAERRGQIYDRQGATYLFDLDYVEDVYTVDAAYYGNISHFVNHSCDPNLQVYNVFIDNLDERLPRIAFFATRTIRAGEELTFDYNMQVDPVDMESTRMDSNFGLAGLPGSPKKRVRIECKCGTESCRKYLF
Method in brief: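 Panel of 33 methyltransferases (22 PKMTs, 3 DNMTs, 8 PRMTs), each tested at 10 and 50 μM compound. Activity was read as ³H-methyl transfer from ³H-SAM in a radiometric assay done as previously described.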

[3] = target: Protein arginine N-methyltransferase 6 (Homo sapiens, UniProt Q96LA8); assay: Covalent binding affinity to human PRMT6 assessed as covalent adduct. formation at 300 uM pre-incubated for 1 hr by mass spectrometry; method in brief: as §1
Sequence of Protein arginine N-methyltransferase 6 (Q96LA8 whole entry, looked up): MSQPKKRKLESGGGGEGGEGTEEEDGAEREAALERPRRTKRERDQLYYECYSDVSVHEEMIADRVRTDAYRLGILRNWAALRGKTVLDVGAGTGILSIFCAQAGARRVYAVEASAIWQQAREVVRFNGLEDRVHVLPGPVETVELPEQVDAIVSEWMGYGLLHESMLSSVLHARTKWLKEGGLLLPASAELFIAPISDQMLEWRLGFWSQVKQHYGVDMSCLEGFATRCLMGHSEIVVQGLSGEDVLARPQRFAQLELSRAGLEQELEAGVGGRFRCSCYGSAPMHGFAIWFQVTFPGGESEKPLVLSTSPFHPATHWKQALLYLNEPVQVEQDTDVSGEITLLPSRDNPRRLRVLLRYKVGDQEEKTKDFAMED

Sequence of Protein arginine N-methyltransferase 1 (Q99873 whole entry, looked up): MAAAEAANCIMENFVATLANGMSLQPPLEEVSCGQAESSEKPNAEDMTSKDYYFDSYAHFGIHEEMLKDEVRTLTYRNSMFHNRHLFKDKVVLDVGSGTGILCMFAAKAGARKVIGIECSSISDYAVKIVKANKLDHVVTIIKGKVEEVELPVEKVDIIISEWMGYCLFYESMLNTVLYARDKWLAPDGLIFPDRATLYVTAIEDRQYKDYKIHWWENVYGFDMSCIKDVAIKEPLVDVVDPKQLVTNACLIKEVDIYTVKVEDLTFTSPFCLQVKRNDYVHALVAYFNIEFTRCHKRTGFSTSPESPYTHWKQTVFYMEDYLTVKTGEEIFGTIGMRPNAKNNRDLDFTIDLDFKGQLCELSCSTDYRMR

**Q.** C=CC(=O)Nc1cccc(-c2c[nH]cc2CN(C)CCN)c1 was tested. Which Activity [1] did it give?
**A.** The Activity was “inactive”.

**Q.** And the inhibition [2]?
**A.** Its inhibition is greater than 50%.

**Q.** And the Activity [3]?
**A.** Its Activity is “Active”.
